Among the data in ChEMBL document CHEMBL1629418, “Spiroimidazolidinone NPC1L1 inhibitors. Part 2: structure-activity studies and in vivo efficacy” (Bioorg Med Chem Lett, 2010) are inhibition in vivo, IC50 and Activity values, retold here.

The structures appear in SMILES notation. A value given as a limit tells only on which side of the number the result lay.

The test system of experiment [1] is Mus musculus. The experiment in a line: Inhibition of cholesterol-absorption in mouse plasma at 100 mg/kg, po. The class given is functional. Put shortly: (§1)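 Male C57BL/6 mice received compound orally as a suspension in 0.2 mL of 0.25% methocel. After 30 min, mice were given 0.2 mL oral [3H]cholesterol in IntraLipid. Mice were euthanized at 1.5 h or 5 h. Plasma [3H]cholesterol was counted from cardiac-puncture blood; liver was saponified for [3H]cholesterol. Six data points per dose were averaged; % inhibition reported.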

Experiment [2] relates to Mus musculus. The experiment in a line: Inhibition of cholesterol-absorption in mouse liver at 100 mg/kg, po. The class given is functional. In outline: as §1
Experiment [3] deals with NPC1-like intracellular cholesterol transporter 1 (Mus musculus) (UniProt Q6T3U4). The experiment in a line: Displacement of [35S](2S,3S,4S,5R,6S)-6-(4-((2S,3R)-3-((S)-3-(4-fluorophenyl)-3-hydroxypropyl)-1-(4-(3-(methylsulfonamido)prop-1-ynyl)phenyl)-4-oxoazetidin-2-yl)phenoxy)-3,4,5-trihydroxytetrahydro-2H-pyran-2-carboxylic acid from mouse NCP1L1 expressed in mouse brush border membrane. The class given is cell membranes.

In experiment [4] the target is T1, NPC1-like intracellular cholesterol transporter 1 (Homo sapiens, UniProt Q9UHC9).
T1 sequence (Q9UHC9 whole entry): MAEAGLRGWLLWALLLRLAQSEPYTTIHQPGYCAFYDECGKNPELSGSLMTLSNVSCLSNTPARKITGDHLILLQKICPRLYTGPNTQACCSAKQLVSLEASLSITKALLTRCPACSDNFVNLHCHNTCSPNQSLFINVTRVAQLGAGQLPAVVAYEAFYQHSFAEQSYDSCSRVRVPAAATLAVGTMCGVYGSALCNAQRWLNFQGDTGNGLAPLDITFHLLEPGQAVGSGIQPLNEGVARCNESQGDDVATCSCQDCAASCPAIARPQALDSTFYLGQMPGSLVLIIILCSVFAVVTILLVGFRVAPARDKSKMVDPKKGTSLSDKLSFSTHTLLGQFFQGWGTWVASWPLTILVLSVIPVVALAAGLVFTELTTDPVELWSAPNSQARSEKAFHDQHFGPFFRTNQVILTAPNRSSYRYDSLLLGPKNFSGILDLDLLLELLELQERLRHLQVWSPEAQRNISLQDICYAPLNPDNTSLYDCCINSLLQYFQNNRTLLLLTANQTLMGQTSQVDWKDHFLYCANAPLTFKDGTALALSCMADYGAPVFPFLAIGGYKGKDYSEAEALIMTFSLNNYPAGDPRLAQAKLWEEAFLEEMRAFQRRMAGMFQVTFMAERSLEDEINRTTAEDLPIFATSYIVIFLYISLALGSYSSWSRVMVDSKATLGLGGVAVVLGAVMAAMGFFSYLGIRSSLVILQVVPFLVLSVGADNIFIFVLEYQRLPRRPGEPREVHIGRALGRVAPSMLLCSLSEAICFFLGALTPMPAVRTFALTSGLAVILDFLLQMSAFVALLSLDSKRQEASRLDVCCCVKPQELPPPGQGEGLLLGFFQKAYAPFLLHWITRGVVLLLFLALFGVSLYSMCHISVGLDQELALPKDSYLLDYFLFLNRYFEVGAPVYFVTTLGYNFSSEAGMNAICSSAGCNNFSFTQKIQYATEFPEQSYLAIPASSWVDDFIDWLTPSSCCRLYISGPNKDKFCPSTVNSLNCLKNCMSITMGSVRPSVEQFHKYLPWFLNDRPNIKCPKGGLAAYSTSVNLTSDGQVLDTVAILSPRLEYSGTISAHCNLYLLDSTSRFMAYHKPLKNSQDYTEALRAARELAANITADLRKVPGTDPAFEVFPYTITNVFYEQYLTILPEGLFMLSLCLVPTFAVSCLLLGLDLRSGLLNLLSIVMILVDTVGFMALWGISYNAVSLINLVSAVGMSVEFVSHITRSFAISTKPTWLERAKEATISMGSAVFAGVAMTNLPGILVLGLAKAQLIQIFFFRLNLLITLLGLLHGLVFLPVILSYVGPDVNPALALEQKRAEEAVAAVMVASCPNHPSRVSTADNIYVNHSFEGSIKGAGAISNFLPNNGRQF
The experiment in a line: Displacement of [35S](2S,3S,4S,5R,6S)-6-(4-((2S,3R)-3-((S)-3-(4-fluorophenyl)-3-hydroxypropyl)-1-(4-(3-(methylsulfonamido)prop-1-ynyl)phenyl)-4-oxoazetidin-2-yl)phenoxy)-3,4,5-trihydroxytetrahydro-2H-pyran-2-carboxylic acid from human NCP1L1 expressed in HEK 293. The class given is cell-based, HEK293.

The test system of experiment [5] is Mus musculus. Nature of the experiment: Inhibition of cholesterol-absorption in mouse at 10 mg/kg, po. The class given is functional. Put shortly: as §1
The target in experiment [6] is T2, NPC1-like intracellular cholesterol transporter 1 (Homo sapiens) (UniProt Q9UHC9).
T2 sequence (whole entry): T1 sequence (Q9UHC9 whole entry)
The experiment in a line: Binding affinity to human NPC1L1.

Experiment [7] has as its system Mus musculus. Nature of the experiment: Inhibition of [3H]cholesterol absorption in C57BL/6 mouse plasma at 1 mg/kg, po after 1.5 hrs. The class given is functional. Conditions: C57BL/6, Plasma. Put shortly: as §1
The subject of experiment [8] is Mus musculus. Nature of the experiment: Inhibition of [3H]cholesterol absorption in C57BL/6 mouse plasma at 1 mg/kg, po after 5 hrs. The settings on record: C57BL/6, Plasma. The class given is functional. Put shortly:
as §1

The subject of experiment [9] is Mus musculus. The experiment in a line: Inhibition of cholesterol-absorption in mouse plasma at 30 mg/kg, po. The class given is functional. In outline:
as §1

The subject of experiment [10] is Mus musculus. The experiment in a line: Inhibition of [3H]cholesterol absorption in C57BL/6 mouse plasma at 100 mg/kg, po after 5 hrs. The class given is functional. The settings on record: C57BL/6, Plasma. In outline: as §1
Experiment [11] deals with Mus musculus. Nature of the experiment: Inhibition of cholesterol-absorption in mouse plasma at 10 mg/kg, po. The class given is functional. Put shortly:
as §1

Experiment [12] deals with Mus musculus. Nature of the experiment: Inhibition of [3H]cholesterol absorption in C57BL/6 mouse plasma at 30 mg/kg, po after 1.5 hrs. The class given is functional. The settings on record: C57BL/6, Plasma. Put shortly: as §1
Experiment [13] deals with Mus musculus. The experiment in a line: Inhibition of [3H]cholesterol absorption in C57BL/6 mouse plasma at 10 mg/kg, po after 1.5 hrs. The class given is functional. Conditions: C57BL/6, Plasma. In outline: as §1
The test system of experiment [14] is Mus musculus. Nature of the experiment: Inhibition of [3H]cholesterol absorption in C57BL/6 mouse plasma at 100 mg/kg, po after 1.5 hrs. The class given is functional. The settings on record: C57BL/6, Plasma. In outline:
as §1

NPC1-like intracellular cholesterol transporter 1 (Mus musculus), sequence (Q6T3U4 21-1333 limits assumed): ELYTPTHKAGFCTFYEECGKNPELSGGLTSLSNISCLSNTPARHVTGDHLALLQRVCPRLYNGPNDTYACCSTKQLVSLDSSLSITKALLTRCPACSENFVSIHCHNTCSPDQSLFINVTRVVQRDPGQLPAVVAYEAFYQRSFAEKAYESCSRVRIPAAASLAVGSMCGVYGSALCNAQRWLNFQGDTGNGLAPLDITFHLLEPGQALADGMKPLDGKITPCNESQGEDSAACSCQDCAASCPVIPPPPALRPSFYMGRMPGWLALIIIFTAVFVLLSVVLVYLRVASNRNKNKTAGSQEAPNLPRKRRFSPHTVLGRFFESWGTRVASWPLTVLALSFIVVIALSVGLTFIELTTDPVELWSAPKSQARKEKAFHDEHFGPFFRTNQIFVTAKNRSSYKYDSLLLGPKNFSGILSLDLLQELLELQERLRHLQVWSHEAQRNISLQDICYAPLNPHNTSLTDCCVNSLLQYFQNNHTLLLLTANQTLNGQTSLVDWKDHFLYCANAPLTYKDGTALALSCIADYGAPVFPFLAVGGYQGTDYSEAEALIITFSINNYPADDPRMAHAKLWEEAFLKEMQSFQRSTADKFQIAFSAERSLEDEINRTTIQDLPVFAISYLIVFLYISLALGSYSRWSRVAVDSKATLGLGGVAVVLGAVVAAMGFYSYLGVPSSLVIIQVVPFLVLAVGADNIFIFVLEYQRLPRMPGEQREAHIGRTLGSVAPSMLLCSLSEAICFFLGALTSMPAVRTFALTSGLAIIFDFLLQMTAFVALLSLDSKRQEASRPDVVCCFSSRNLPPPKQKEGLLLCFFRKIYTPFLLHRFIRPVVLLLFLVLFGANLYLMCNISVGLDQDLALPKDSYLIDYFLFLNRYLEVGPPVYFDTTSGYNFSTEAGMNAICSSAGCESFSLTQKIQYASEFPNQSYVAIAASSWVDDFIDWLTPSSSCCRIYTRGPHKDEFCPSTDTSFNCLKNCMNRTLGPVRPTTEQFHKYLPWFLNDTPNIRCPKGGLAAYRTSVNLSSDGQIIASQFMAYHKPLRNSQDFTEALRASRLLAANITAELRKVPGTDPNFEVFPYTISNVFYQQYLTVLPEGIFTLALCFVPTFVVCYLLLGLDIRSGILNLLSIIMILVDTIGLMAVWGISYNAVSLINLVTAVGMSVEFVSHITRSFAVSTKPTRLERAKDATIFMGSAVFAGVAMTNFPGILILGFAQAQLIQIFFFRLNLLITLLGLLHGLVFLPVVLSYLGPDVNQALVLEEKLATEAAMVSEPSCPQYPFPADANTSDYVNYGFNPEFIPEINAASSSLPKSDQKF

Turning to `CC(C)(C)OC(=O)N1CCN(C(=O)CN2CN(c3ccccc3)C3(CCN(C(=O)c4ccc(C5CCCCC5)cc4)CC3)C2=O)CC1`, the inhibition in vivo at 100 mg/kg in the experiment on Mus musculus [1] is 4.5%; in the experiment with Mus musculus [2], 58%. Besides, the IC50 in experiment [3] was found to be 49 µM; in experiment [4], 3.5 µM.

In the experiment with Mus musculus [5], `COC(=O)CCNC(=O)CN1CN(c2ccccc2)C2(CCN(C(=O)c3ccc(C(C)(C)C)cc3)CC2)C1=O` returned an inhibition in vivo at 10 mg/kg of 44%.

Regarding `CC(C)(C)c1ccc(C(=O)N2CCC3(CC2)C(=O)N(CC(=O)N2CCCCC2)CN3c2ccccc2)cc1`, the Activity in [6] was 2.5 µM.

Consider `CC(C)(C)OC(=O)NCCCCNC(=O)CN1CN(c2ccccc2)C2(CCN(C(=O)c3ccc(C(C)(C)C)cc3)CC2)C1=O`, for which, in the experiment on Mus musculus [5], at 10 mg/kg the inhibition in vivo was 7%.

For the compound `O=C1[C@H](CC[C@H](O)c2ccc(F)cc2)[C@@H](c2ccc(O)cc2)N1c1ccc(F)cc1` [EZETIMIBE], the inhibition in vivo at 1 mg/kg with Mus musculus [7] was determined as 7%; in the experiment with Mus musculus [8] it was 90%.

`CS(=O)(=O)NCCCNC(=O)CN1CN(c2ccccc2)C2(CCN(C(=O)c3ccc(C4CCCCC4)cc3)CC2)C1=O`: the inhibition in vivo at 100 mg/kg in the experiment with Mus musculus [1] and in the experiment on Mus musculus [2] was less than 5% in each case. This compound yielded an inhibition in vivo at 10 mg/kg in the experiment with Mus musculus [5] of 42%. Moreover, the IC50 in experiment [4] worked out at 2.5 µM.

Regarding `CC(C)(C)OC(=O)N1CCN(C(=O)CN2CN(c3ccccc3)C3(CCN(C(=O)c4ccc(C(C)(C)C)cc4)CC3)C2=O)CC1`, the IC50 in experiment [3] came to 49 µM; in [4] it was 1 µM.

Regarding `CCc1nn(CC)c(C2CCN(C(=O)CN3CN(c4ccccc4)C4(CCN(C(=O)c5ccc(C(C)(C)C)cc5)CC4)C3=O)CC2)c1C`, the inhibition in vivo at 30 mg/kg with Mus musculus [9] and in the experiment with Mus musculus [12] was 48% throughout. Also, the inhibition in vivo at 100 mg/kg was 62% in the experiment with Mus musculus [1], 67% in the experiment with Mus musculus [10] and 62% in the experiment with Mus musculus [14]. For the same compound, the inhibition in vivo at 10 mg/kg in the experiment on Mus musculus [11] and in the experiment on Mus musculus [13] was 35% each time. Moreover, the IC50 in experiment [3] amounted to 40 µM; in experiment [4], 2.5 µM.

As to `COC(=O)CCCNC(=O)CN1CN(c2ccccc2)C2(CCN(C(=O)c3ccc(C(C)(C)C)cc3)CC2)C1=O`, in the experiment on Mus musculus [5], the inhibition in vivo at 10 mg/kg is 35%.

On to `O=C(CN1CN(c2ccccc2)C2(CCN(C(=O)c3ccc(C4CCCCC4)cc3)CC2)C1=O)NCCCO`, for which the results for the inhibition in vivo at 100 mg/kg in the experiment on Mus musculus [1] and in the experiment on Mus musculus [2] were 43% and 70%, respectively. For the same compound, testing at 10 mg/kg in the experiment with Mus musculus [5] gave an inhibition in vivo of 42%. The IC50 in [4] was found to be 14 µM.

As to `O=C(CN1CN(c2ccccc2)C2(CCN(C(=O)c3ccc(C4CCCCC4)cc3)CC2)C1=O)N1CCN(C(=O)c2ccccc2)CC1`, the results for the inhibition in vivo at 100 mg/kg in the experiment on Mus musculus [1] and with Mus musculus [2] were 52% and 46%, respectively. Moreover, the half-inhibitory concentration (IC50) in experiment [3] is 19 µM; in experiment [4], 4.8 µM.

In the case of `CCC1CCCN(C(=O)CN2CN(c3ccccc3)C3(CCN(C(=O)c4ccc(C(C)(C)C)cc4)CC3)C2=O)C1` (stereo not drawn), the IC50 in experiment [4] turned out to be 3.9 µM.

On to `O=C(CN1CN(c2ccccc2)C2(CCN(C(=O)c3ccc(C4CCCCC4)cc3)CC2)C1=O)N1CCC(CO)CC1`, for which, in experiment [4], the IC50 came out at 1.1 µM.

As for `CC1CCCN(C(=O)CN2CN(c3ccccc3)C3(CCN(C(=O)c4ccc(C5CCCCC5)cc4)CC3)C2=O)C1` (stereo not drawn), the IC50 in experiment [4] was found to be 3.6 µM.

With `CCOC(=O)C1CCN(C(=O)CN2CN(c3ccccc3)C3(CCN(C(=O)c4ccc(C(C)(C)C)cc4)CC3)C2=O)CC1`, the IC50 in experiment [4] was 3.1 µM. This IC50 and that of the compound before are within 1.5-fold of each other.

As for `CC(C)(C)c1ccc(C(=O)N2CCC3(CC2)C(=O)N(CC(=O)N2CCC(CO)CC2)CN3c2ccccc2)cc1`, the IC50 in experiment [4] was 4 µM.

`CC(C)(C)c1ccc(C(=O)N2CCC3(CC2)C(=O)N(CC(=O)NCCCCCN)CN3c2ccccc2)cc1` registered an IC50 in [4] of 7.7 µM. Compared with the last compound, the IC50 is about 1.9-fold higher.

`CCn1nc(Cc2ccccc2)cc1C1CCN(C(=O)CN2CN(c3ccccc3)C3(CCN(C(=O)c4ccc(C(C)(C)C)cc4)CC3)C2=O)CC1`: the IC50 in [4] is 6.4 µM.

On to `CC(C)(C)c1ccc(C(=O)N2CCC3(CC2)C(=O)N(CC(=O)NCCCCCO)CN3c2ccccc2)cc1`, for which the IC50 in experiment [4] worked out at 3.8 µM.

With `O=C(CN1CN(c2ccccc2)C2(CCN(C(=O)c3ccc(C4CCCCC4)cc3)CC2)C1=O)NCCCCO`, 10 mg/kg produced 52% inhibition in vivo in the experiment with Mus musculus [5]. The compound further returned an IC50 in experiment [4] of 1.7 µM.

As for `O=C(CN1CN(c2ccccc2)C2(CCN(C(=O)c3ccc(C4CCCCC4)cc3)CC2)C1=O)N1CCNCC1`, the IC50 in experiment [4] was 6.5 µM.

`CC(C)(C)OC(=O)NCCCNC(=O)CN1CN(c2ccccc2)C2(CCN(C(=O)c3ccc(C(C)(C)C)cc3)CC2)C1=O` yielded an IC50 in [4] of 3.2 µM.

In the case of `CC(C)(C)c1ccc(C(=O)N2CCC3(CC2)C(=O)N(CC(=O)N2CCNCC2)CN3c2ccccc2)cc1`, in experiment [4], the IC50 was 22 µM.

Compound `COC(=O)CNC(=O)CN1CN(c2ccccc2)C2(CCN(C(=O)c3ccc(C(C)(C)C)cc3)CC2)C1=O` registered an IC50 in [4] of 16.6 µM.

In turn, `CC(C)(C)OC(=O)NC1CCN(C(=O)CN2CN(c3ccccc3)C3(CCN(C(=O)c4ccc(C5CCCCC5)cc4)CC3)C2=O)CC1` returned an IC50 in [4] of 4.8 µM.
